Assay results published in ChEMBL document CHEMBL4425130, “Macrocyclic Prodrugs of a Selective Nonpeptidic Direct Thrombin Inhibitor Display High Permeability, Efficient Bioconversion but Low Bioavailability” (J Med Chem, 2016).
In brackets after ≈: the same amount, converted by molar mass.

Experiments:
[1] = AUCinfinity in Han Wistar rat assessed as 3-((3-(2-(2-(Aminomethyl)-5-chlorobenzylamino)-2-oxoethyl)-4-methyl-2-oxo-5,6-dihydropyridin-1(2H)-ylamino)methyl)benzoic acid formation at 1 umol/kg, po administered via gavage by LC-MS/MS method; assay type: ADME, organism-based; parameters: dose 1 umol/kg, time infinity, route oral; conditions: in vivo
Procedure, shortened: (§1)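 Male Han Wistar rats, cannulated in the carotid artery for sampling and the jugular vein for i.v. dosing, one week before the study (two days before for intraduodenal dosing). Single doses: 0.5 µmol/kg i.v., or 1 µmol/kg by gavage or intraduodenally. Vehicles were 5% mannitol in water or DMA:TEG:water (1:1:1). Plasma sampled up to 24 h and analysed by LC-MS/MS. Non-compartmental analysis; means of n=3, with F from mean AUCinf.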

[2] = Prodrug conversion in human liver microsomes assessed as 3-((3-(2-(2-(Aminomethyl)-5-chlorobenzylamino)-2-oxoethyl)-4-methyl-2-oxo-5,6-dihydropyridin-1(2H)-ylamino)methyl)benzoic acid formation in presence of NADPH; assay type: ADME, Microsome
[3] = Prodrug conversion in human hepatocytes assessed as esterase-mediated formaldehyde formation at 4 uM after 40 mins by ultraperformance liquid chromatographic method; assay type: ADME, cell-based; conditions: isolated protein
Procedure, shortened: (§2)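 Cryopreserved human hepatocytes at 10^6 viable cells/mL, thawed and pre-warmed 10 min at 37 °C. Compound added from CH3CN stock at 4 µM final. Incubated 40 min, then quenched in cold CH3CN, with compound-free incubations as blanks. Metabolites assigned by LC-MS product ion spectra.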

physchem = conditions: 1-octanol/phosphate buffer, pH 7.4
Serine protease 1 = Serine protease 1 (Homo sapiens, UniProt P07477); test: Inhibition of human trypsin 1 using S-2222 as substrate preincubated for 300 secs followed by substrate addition measured after 40 mins
Serine protease 1, sequence (P07477 whole entry): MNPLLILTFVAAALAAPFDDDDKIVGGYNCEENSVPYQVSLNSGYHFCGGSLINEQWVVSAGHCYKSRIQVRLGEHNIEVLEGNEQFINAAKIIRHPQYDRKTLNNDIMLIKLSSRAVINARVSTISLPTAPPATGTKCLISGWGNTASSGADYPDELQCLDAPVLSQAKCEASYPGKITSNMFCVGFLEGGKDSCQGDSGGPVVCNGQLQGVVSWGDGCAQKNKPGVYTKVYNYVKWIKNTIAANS
Procedure, shortened: (§3)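 Human proteases assayed at one substrate concentration with ten inhibitor concentrations at 37 °C, ≤1.3% DMSO, in an enzyme-specific Tris-HCl pH 7.4 buffer. Enzyme and inhibitor preincubated 300 s, then substrate added; absorbance read at 405 nm after 40 min. IC50 converted to Ki by IC50 = Ki(1+S/KM), using KM measured under assay conditions.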

[4] = Bioavailability in Han Wistar rat assessed as 3-((3-(2-(2-(Aminomethyl)-5-chlorobenzylamino)-2-oxoethyl)-4-methyl-2-oxo-5,6-dihydropyridin-1(2H)-ylamino)methyl)benzoic acid formation at 1 umol/kg administered intraduodenally by LC-MS/MS method; assay type: ADME, organism-based; conditions: in vivo, other; procedure, shortened: as §1
[5] = Prodrug conversion in human plasma assessed as esterase-mediated metabolite formation after 4 hrs; assay type: ADME, cell-free
Prothrombin = Prothrombin (Homo sapiens, UniProt P00734); test: Inhibition of human alpha-thrombin using S-2366 as substrate after 40 mins
[6] = Prodrug conversion in rat hepatocytes assessed as esterase-mediated 3-((3-(2-(2-(Aminomethyl)-5-chlorobenzylamino)-2-oxoethyl)-4-methyl-2-oxo-5,6-dihydropyridin-1(2H)-ylamino)methyl)benzoic acid formation at 4 uM after 40 mins by ultraperformance liquid chromatographic method; assay type: ADME, cell-based
[7] = Cmax in Han Wistar rat at 1 umol/kg administered intraduodenally by LC-MS/MS method; assay type: ADME; parameters: dose 1 umol/kg, route intraduodenal; conditions: in vivo; procedure, shortened: as §1
[8] = AUCinfinity in Han Wistar rat assessed as 3-((3-(2-(2-(Aminomethyl)-5-chlorobenzylamino)-2-oxoethyl)-4-methyl-2-oxo-5,6-dihydropyridin-1(2H)-ylamino)methyl)benzoic acid formation at 1 umol/kg administered intraduodenally by LC-MS/MS method; assay type: ADME; parameters: dose 1 umol/kg, route intraduodenal, time infinity; conditions: in vivo, other; procedure, shortened: as §1
[9] = Cmax in Han Wistar rat at 1 umol/kg, po administered via gavage by LC-MS/MS method; assay type: ADME, organism-based; parameters: dose 1 umol/kg, route oral; conditions: in vivo; procedure, shortened: as §1
[10] = Oral bioavailability in Han Wistar rat assessed as 3-((3-(2-(2-(Aminomethyl)-5-chlorobenzylamino)-2-oxoethyl)-4-methyl-2-oxo-5,6-dihydropyridin-1(2H)-ylamino)methyl)benzoic acid formation at 1 umol/kg administered via gavage by LC-MS/MS method; assay type: ADME, organism-based; conditions: in vivo; procedure, shortened: as §1
[11] = Efflux ratio of apparent permeability across basolateral to apical over apical to basolateral side in human Caco2 cells at 10 uM after 45 to 120 mins by ultraperformance LC/MS/MS method; conditions: Caco-2
[12] = Apparent terminal half life in Han Wistar rat at 1 umol/kg administered intraduodenally by LC-MS/MS method; assay type: ADME; conditions: in vivo, read-out: betat1/2(app) (converted); procedure, shortened: as §1
[13] = Apparent permeability across apical to basolateral side in human Caco2 cells at 10 uM after 45 to 120 mins by ultraperformance LC/MS/MS method; conditions: Caco-2
[14] = Solubility of the compound in phosphate buffer at pH 7.4 at 25 degC after 24 hrs by ultraperformance LC/MS/MS method
[15] = Prodrug conversion in human liver microsomes assessed as 3-((3-(2-(2-(Aminomethyl)-5-chlorobenzylamino)-2-oxoethyl)-4-methyl-2-oxo-5,6-dihydropyridin-1(2H)-ylamino)methyl)benzoic acid formation in absence of NADPH; assay type: ADME, Microsome
[16] = Apparent terminal half life in Han Wistar rat at 1 umol/kg, po administered via gavage by LC-MS/MS method; assay type: ADME, organism-based; conditions: in vivo, read-out: betat1/2(app) (converted); procedure, shortened: as §1
Homo sapiens [17] = species: Homo sapiens; test: Selectivity ratio of Ki for human tissue factor/F7a to Ki for human alpha-thrombin
[18] = Apparent terminal half life in Han Wistar rat at 0.5 umol/kg, iv by LC-MS/MS method; assay type: ADME, organism-based; conditions: in vivo, read-out: betat1/2(app) (converted); procedure, shortened: as §1
[19] = Volume of distribution at steady state in Han Wistar rat at 0.5 umol/kg, iv by LC-MS/MS method; assay type: ADME, organism-based; conditions: in vivo, read-out: Vdss; procedure, shortened: as §1
[20] = rat, isolated protein, 40 min, 4 µM
[21] = Drug level in human liver microsomes treated with treated with 25-Chloro-18-methyl-13,14,17,20,22,23-hexahydro-1H,7H-15,19-methano-8,12-(metheno)-4,6,2,14,15,22-benzodioxatetraazacyclopentacosine-3,7,21,28(1H,16H)-tetrone in absence of NADPH; assay type: ADME, Microsome
Homo sapiens [22] = species: Homo sapiens; test: Selectivity ratio of Ki for human plasmin to Ki for human alpha-thrombin
Plasminogen = Plasminogen (Homo sapiens, UniProt P00747); test: Inhibition of human plasmin using S-2366 as substrate preincubated for 300 secs followed by substrate addition measured after 40 mins; procedure, shortened: as §3
Plasminogen, sequence (P00747 97-580 limits assumed): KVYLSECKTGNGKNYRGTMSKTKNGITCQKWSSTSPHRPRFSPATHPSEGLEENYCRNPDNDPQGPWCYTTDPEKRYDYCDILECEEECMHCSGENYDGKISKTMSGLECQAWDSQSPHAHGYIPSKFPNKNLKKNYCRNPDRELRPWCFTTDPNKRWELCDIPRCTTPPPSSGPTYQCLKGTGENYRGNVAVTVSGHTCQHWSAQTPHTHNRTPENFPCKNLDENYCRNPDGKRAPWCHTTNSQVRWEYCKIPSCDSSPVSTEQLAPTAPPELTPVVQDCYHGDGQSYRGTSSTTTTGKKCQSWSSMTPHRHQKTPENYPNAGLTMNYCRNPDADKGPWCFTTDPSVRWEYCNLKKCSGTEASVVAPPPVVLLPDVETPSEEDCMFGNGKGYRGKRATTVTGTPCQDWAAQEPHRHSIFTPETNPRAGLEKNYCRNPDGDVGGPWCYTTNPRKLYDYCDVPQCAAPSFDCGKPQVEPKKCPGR
Plasminogen, sequence (P00747 581-810 limits assumed): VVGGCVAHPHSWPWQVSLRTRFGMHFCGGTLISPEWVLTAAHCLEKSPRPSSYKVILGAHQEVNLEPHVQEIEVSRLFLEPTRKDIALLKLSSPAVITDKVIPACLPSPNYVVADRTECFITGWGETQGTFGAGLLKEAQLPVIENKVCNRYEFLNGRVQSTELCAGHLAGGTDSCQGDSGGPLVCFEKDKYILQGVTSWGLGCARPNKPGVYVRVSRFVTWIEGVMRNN

Coagulation factor IX = Coagulation factor IX (Homo sapiens, UniProt P00740); test: Inhibition of human F9a using pefachrome F9a as substrate preincubated for 300 secs followed by substrate addition measured after 40 mins
Coagulation factor IX, sequence (P00740 47-191 limits assumed): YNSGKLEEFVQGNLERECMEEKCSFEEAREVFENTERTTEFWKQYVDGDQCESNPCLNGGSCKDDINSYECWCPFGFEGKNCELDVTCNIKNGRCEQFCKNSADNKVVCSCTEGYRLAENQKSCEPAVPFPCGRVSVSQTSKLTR
Coagulation factor IX, sequence (P00740 227-461 limits assumed): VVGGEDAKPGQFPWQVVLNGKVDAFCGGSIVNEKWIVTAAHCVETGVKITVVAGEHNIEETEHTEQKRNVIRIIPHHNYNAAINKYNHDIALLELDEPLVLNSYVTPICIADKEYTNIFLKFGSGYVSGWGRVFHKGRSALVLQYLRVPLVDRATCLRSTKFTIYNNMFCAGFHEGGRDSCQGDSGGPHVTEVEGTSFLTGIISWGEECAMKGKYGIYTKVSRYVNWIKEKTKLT

Rattus norvegicus = species: Rattus norvegicus; test: Antithrombotic activity in rat caval vein thrombosis model assessed as prevention of venous thrombosis; assay type: functional, organism-based
[23] = Intrinsic clearance in Sprague-Dawley rat liver microsomes at 1 umol/L after 7 to 30 mins by LC-MS/MS method; assay type: ADME, Microsome; conditions: read-out: CLH
[24] = AUCinfinity in Han Wistar rat at 1 umol/kg, po administered via gavage by LC-MS/MS method; assay type: ADME, organism-based; parameters: dose 1 umol/kg, time infinity, route oral; conditions: in vivo; procedure, shortened: as §1
Cytochrome P450 3A4 = Cytochrome P450 3A4 (Homo sapiens, UniProt P08684); test: Inhibition of human CYP3A4; assay type: ADME
Cytochrome P450 3A4, sequence (P08684 whole entry): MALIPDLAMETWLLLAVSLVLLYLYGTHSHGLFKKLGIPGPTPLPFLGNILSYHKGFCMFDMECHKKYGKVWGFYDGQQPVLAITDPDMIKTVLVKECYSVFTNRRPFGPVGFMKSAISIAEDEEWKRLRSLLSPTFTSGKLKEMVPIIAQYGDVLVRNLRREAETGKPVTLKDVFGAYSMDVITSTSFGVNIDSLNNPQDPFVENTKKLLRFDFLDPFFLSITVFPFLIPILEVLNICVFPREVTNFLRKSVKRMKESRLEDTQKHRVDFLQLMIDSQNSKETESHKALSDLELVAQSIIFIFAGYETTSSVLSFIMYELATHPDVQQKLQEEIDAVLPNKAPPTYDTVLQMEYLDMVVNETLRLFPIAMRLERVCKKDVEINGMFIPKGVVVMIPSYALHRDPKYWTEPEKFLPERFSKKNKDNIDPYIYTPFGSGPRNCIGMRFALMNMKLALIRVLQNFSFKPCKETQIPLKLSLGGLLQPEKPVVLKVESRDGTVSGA

[25] = (§4) Drug level in rat hepatocytes treated with 25-Chloro-5,18-dimethyl-13,14,17,20,22,23-hexahydro-1H,7H-15,19-methano-8,12-(metheno)-4,6,2,14,15,22-benzodioxatetraazacyclopentacosine-3,7,21,28(2H,16H)-tetrone assessed as esterase-mediated compound formation at 4 uM after 40 mins by ultraperformance liquid chromatographic method; assay type: ADME, cell-based; conditions: isolated protein
[26] = Drug level in human liver microsomes treated with treated with 25-Chloro-5,18-dimethyl-13,14,17,20,22,23-hexahydro-1H,7H-15,19-methano-8,12-(metheno)-4,6,2,14,15,22-benzodioxatetraazacyclopentacosine-3,7,21,28(2H,16H)-tetrone in presence of NADPH; assay type: ADME, Microsome
Plasma = test: Anticoagulant activity in human citrated plasma assessed as concentration required to double activated partial thromboplastin time after 3 mins by coagulation analyser; assay type: functional, cell-free; conditions: 0.05 h
Homo sapiens [27] = species: Homo sapiens; test: Selectivity ratio of Ki for human F9a to Ki for human alpha-thrombin
Coagulation factor XI = Coagulation factor XI (Homo sapiens, UniProt P03951); test: Inhibition of human F11a using S-2366 as substrate preincubated for 300 secs followed by substrate addition measured after 40 mins; procedure, shortened: as §3
Coagulation factor XI, sequence (P03951 19-387 limits assumed): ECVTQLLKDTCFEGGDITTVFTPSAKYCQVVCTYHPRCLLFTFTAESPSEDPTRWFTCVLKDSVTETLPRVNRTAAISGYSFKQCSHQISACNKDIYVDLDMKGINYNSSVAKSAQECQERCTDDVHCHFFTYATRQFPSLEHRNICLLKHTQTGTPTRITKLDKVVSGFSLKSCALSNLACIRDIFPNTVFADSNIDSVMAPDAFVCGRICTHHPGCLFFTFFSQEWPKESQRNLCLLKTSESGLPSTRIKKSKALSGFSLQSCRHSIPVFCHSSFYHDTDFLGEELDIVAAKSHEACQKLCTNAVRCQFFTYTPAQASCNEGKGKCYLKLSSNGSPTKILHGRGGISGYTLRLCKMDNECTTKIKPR
Coagulation factor XI, sequence (P03951 388-625 limits assumed): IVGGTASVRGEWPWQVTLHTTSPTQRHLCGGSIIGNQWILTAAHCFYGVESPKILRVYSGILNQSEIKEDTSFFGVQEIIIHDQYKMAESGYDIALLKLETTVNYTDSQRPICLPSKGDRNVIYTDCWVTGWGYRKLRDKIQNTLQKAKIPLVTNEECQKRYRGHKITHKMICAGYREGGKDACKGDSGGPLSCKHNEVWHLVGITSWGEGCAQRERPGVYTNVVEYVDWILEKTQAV

[28] = as §4, with “human” for “rat”; assay type: ADME, cell-based; conditions: isolated protein; procedure, shortened: as §2
[29] = Drug level in human hepatocytes treated with 25-Chloro-18-methyl-13,14,17,20,22,23-hexahydro-1H,7H-15,19-methano-8,12-(metheno)-4,6,2,14,15,22-benzodioxatetraazacyclopentacosine-3,7,21,28(1H,16H)-tetrone assessed as esterase-mediated compound formation at 4 uM after 40 mins by ultraperformance liquid chromatographic method; assay type: ADME, cell-based; conditions: isolated protein; procedure, shortened: as §2
Coagulation factor X = Coagulation factor X (Homo sapiens, UniProt P00742); test: Inhibition of human F10a using S-2765 as substrate preincubated for 300 secs followed by substrate addition measured after 40 mins; procedure, shortened: as §3
Coagulation factor X, sequence (P00742 41-179 limits assumed): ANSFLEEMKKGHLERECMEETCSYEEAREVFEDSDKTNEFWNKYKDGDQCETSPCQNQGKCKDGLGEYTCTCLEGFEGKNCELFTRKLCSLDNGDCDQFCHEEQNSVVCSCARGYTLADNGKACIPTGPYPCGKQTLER
Coagulation factor X, sequence (P00742 235-488 limits assumed): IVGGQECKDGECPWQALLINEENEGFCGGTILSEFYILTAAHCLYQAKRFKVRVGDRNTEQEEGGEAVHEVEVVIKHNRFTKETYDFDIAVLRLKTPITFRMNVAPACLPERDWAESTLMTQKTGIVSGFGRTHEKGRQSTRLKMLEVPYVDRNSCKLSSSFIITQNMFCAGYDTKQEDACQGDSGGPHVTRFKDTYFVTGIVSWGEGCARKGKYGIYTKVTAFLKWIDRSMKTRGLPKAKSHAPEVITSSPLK

Homo sapiens [30] = species: Homo sapiens; test: Selectivity ratio of Ki for human F10a to Ki for human alpha-thrombin
[31] = Inhibition of human tissue factor/F7a using spectrozyme as substrate preincubated for 300 secs followed by substrate addition measured after 40 mins; procedure, shortened: as §3
[32] = Clearance in Han Wistar rat at 0.5 umol/kg, iv by LC-MS/MS method; assay type: ADME, organism-based; conditions: in vivo; procedure, shortened: as §1
Homo sapiens [33] = species: Homo sapiens; test: Selectivity ratio of Ki for human F11a to Ki for human alpha-thrombin
[34] = Drug level in human liver microsomes treated with treated with 25-Chloro-5,18-dimethyl-13,14,17,20,22,23-hexahydro-1H,7H-15,19-methano-8,12-(metheno)-4,6,2,14,15,22-benzodioxatetraazacyclopentacosine-3,7,21,28(2H,16H)-tetrone in absence of NADPH; assay type: ADME, Microsome
[35] = AUCinfinity in Han Wistar rat at 0.5 umol/kg, iv by LC-MS/MS method; assay type: ADME, organism-based; parameters: dose 0.5 umol/kg, time infinity, route intravenous; conditions: in vivo; procedure, shortened: as §1
[36] = Oral bioavailability in Han Wistar rat at 1 umol/kg administered via gavage by LC-MS/MS method; assay type: ADME, organism-based; conditions: in vivo; procedure, shortened: as §1
[37] = biological target: Thrombin & trypsin (Homo sapiens) (UniProt P00734+P07477+P07478+P35030); test: Selectivity ratio of Ki for human trypsin 1 to Ki for human alpha-thrombin; assay type: protein assay
[38] = Drug level in human liver microsomes treated with treated with 25-Chloro-18-methyl-13,14,17,20,22,23-hexahydro-1H,7H-15,19-methano-8,12-(metheno)-4,6,2,14,15,22-benzodioxatetraazacyclopentacosine-3,7,21,28(1H,16H)-tetrone in presence of NADPH; assay type: ADME, Microsome
[39] = Drug level in rat hepatocytes treated with Methyl 3-(((3-(2-((5-Chloro-2-(((methoxycarbonyl)amino)-methyl)benzyl)amino)-2-oxoethyl)-4-methyl-2-oxo-5,6-dihydropyridin-1(2H)-yl)amino)methyl)benzoate assessed as esterase-mediated compound formation at 4 uM after 40 mins by ultraperformance liquid chromatographic method; assay type: ADME, cell-based; conditions: isolated protein

CC1=C2CC(=O)NCc3cc(Cl)ccc3CNC(=O)OCOC(=O)c3cccc(c3)CNN(CC1)C2=O
AUC [1]: 0.0127 µM·h | Drug metabolism [2]: Metabolite_Detected | Drug metabolism [3]: Metabolite_Detected | logD at 3 h (physchem): 2.3 | Ki (Serine protease 1): > 5.4 µM | F [4]: 1.6% | Drug metabolism [5]: Metabolite_Notdetected | Ki (Prothrombin): 0.2 µM | Drug metabolism [6]: Metabolite_Detected | Cmax [7]: 108 nM | AUC [8]: 0.0081 µM·h | Cmax [9]: 11 nM | F [10]: 2.5% | efflux ratio at 10 µM [11]: 5.6 | half-life [12]: 6.6 min | Papp A→B at 10 µM [13]: 48 ×10⁻⁶ cm/s | solubility at 24 h [14]: 120 µM (≈ 63.2 µg/mL) | Drug metabolism [15]: Metabolite_Detected | half-life [16]: 67.2 min

CC1=C(CC(=O)NCc2cc(Cl)ccc2CN)C(=O)N(NCc2cccc(C(=O)O)c2)CC1
Ratio Ki (Homo sapiens [17]): > 1000 | half-life [18]: 21 min | Vd [19]: 0.23 L/kg | Drug metabolism [20]: Metabolite_Detected | Drug metabolism [21]: Metabolite_Detected | Ratio Ki (Homo sapiens [22]): > 1000 | Ki (Plasminogen): > 19 µM | logD at 3 h (physchem): -0.5 | Ki (Coagulation factor IX): > 29 µM | Ki (Serine protease 1): > 5.4 µM | IC50 (Rattus norvegicus): 0.097 µM | microsomal CLint at 1 µM [23]: < 15 µL/min/mg | AUC(0-inf) [24]: 0.0025 µM·h | IC50 (Cytochrome P450 3A4): > 50 µM | Drug metabolism [25]: Metabolite_Detected | Ki (Prothrombin): 0.0046 µM | Drug metabolism [26]: Metabolite_Detected | IC50 (Plasma): 1.2 µM | Ratio Ki (Homo sapiens [27]): > 1000 | Ki (Coagulation factor XI): > 19 µM | Drug metabolism [28]: Metabolite_Detected | Drug metabolism [29]: Metabolite_Detected | Cmax [9]: 4 nM | Ki (Coagulation factor X): > 17 µM | efflux ratio at 10 µM [11]: 2.4 | Ratio Ki (Homo sapiens [30]): > 1000 | Ki [31]: > 33 µM | clearance [32]: 32.4 mL/min/kg | Ratio Ki (Homo sapiens [33]): > 1000 | Drug metabolism [34]: Metabolite_Detected | AUC(0-inf) [35]: 0.258 µM·h | bioavailability [36]: 0.5% | Ratio Ki [37]: > 1000 | Drug metabolism [38]: Metabolite_Detected | Papp A→B at 10 µM [13]: 0.1 ×10⁻⁶ cm/s | solubility at 24 h [14]: > 100 µM | half-life [16]: 33.6 min

CC1=C(CC(=O)NCc2cc(Cl)ccc2CNC(=O)OC(C)(C)C)C(=O)N(NCc2cccc(C(=O)O)c2)CC1
Drug metabolism [39]: Metabolite_Detected
